From ChEMBL document CHEMBL1795235, “Quercetin diacylglycoside analogues showing dual inhibition of DNA gyrase and topoisomerase IV as novel antibacterial agents” (J Med Chem, 2011)
In brackets after ≈: the same amount, converted by molar mass.

How the values were obtained:
Staphylococcus aureus [1] = assay: Antibacterial activity against methicillin-susceptible Staphylococcus aureus 209P after 24 hrs by microdilution method; format: functional
In short: (§1)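 Broth microdilution in Mueller-Hinton broth with 0.85% NaCl, inoculum about 10^5 CFU per 100 μL. Compounds were diluted in water from 25.6 mg/mL stocks to final 2-fold series of 0.062–128 μg/mL. Plates were incubated 24 h at 35 °C. MIC was the lowest concentration at which all triplicate wells were clear, from three independent determinations.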

Enterococcus [2] = assay: Antibacterial activity against vancomycin resistant Enterococcus FN-1 after 24 hrs by microdilution method; format: functional; conditions: FN-1, 24 h; in short: as §1
Enterococcus [3] = assay: Antibacterial activity against vancomycin resistant Enterococcus NCTC 12201 after 24 hrs by microdilution method; format: functional; conditions: NCTC 12201, 24 h; in short: as §1
Staphylococcus aureus [4] = assay: Antibacterial activity against vancomycin-intermediate Staphylococcus aureus Mu50 after 24 hrs by microdilution method; format: functional; conditions: Mu50, 24 h; in short: as §1
Staphylococcus aureus [5] = assay: Antibacterial activity against methicillin-resistant Staphylococcus aureus OM481 after 24 hrs by microdilution method; format: functional; conditions: OM481, 24 h; in short: as §1
Staphylococcus aureus [6] = assay: Antibacterial activity against methicillin-resistant Staphylococcus aureus OM584 after 24 hrs by microdilution method; format: functional; conditions: OM584, 24 h; in short: as §1
Staphylococcus aureus [7] = assay: Antibacterial activity against methicillin-resistant Staphylococcus aureus N315 after 24 hrs by microdilution method; format: functional; conditions: N315, 24 h; in short: as §1
Staphylococcus aureus [8] = assay: Antibacterial activity against methicillin-resistant Staphylococcus aureus COL after 24 hrs by microdilution method; format: functional; in short: as §1
Streptococcus pneumoniae = assay: Antibacterial activity against Streptococcus pneumoniae R6 after 24 hrs by microdilution method; format: functional; conditions: R6, 24 h
In short: (§2)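 Broth microdilution in Mueller-Hinton broth with 0.85% NaCl, inoculum about 10^5 CFU per 100 μL. Compounds diluted from 25.6 mg/mL stocks in water to 2-fold series, final 0.062–128 μg/mL. […] Three independent determinations.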

Pseudomonas aeruginosa = assay: Antibacterial activity against Pseudomonas aeruginosa PAO1 after 24 hrs by microdilution method; format: functional; conditions: PAO1, 24 h; in short: as §2
Escherichia coli = assay: Antibacterial activity against Escherichia coli K-12 after 24 hrs by microdilution method; format: functional; conditions: K-12, 24 h; in short: as §2
[9] = Inhibition of Escherichia coli DNA gyrase assessed as inhibition of pBR322 supercoiling by densitometry
In short: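 One unit of E. coli gyrase with 0.5 μg relaxed pBR322 DNA, 37 °C, 30 min. Stopped with sucrose/EDTA dye, run on 1.0% agarose in TAE. IC50 from densitometry via log-interpolation equation.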

[10] = Inhibition of Staphylococcus aureus DNA Topoisomerase 4-mediated decatenation of kDNA after 30 mins by densitometry
In short: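 Purchased S. aureus topoIV, one unit with 200 ng kDNA, 37 °C, 30 min. Products resolved on 1.0% agarose in TAE. IC50 of decatenation from densitometry by interpolation equation, at least three determinations.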

[11] = Inhibition of Escherichia coli DNA topoisomerase 4 subunit ParC/DNA topoisomerase 4 subunit ParE-mediated decatenation of kDNA by densitometry
In short: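 Purchased E. coli topoIV kit enzyme, one unit with 200 ng kDNA, 37 °C, 30 min. Buffer: 50 mM HEPES-KOH pH 7.6, 5 mM magnesium acetate, 100 mM potassium glutamate, 10 mM DTT, 1 mM ATP, 40% glycerol. Gel on 1.0% agarose in TAE. IC50 of decatenation from densitometry by interpolation equation, at least three determinations.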

Enterococcus [12] = assay: Ratio MIC for vancomycin to compound for vancomycin-resistant Enterococcus FN-1; format: functional

Row | Compound | MIC (Staphylococcus aureus [1]) [µg/mL] | MIC (Enterococcus [2]) [µg/mL] | MIC (Enterococcus [3]) [µg/mL] | MIC (Staphylococcus aureus [4]) [µg/mL] | MIC (Staphylococcus aureus [5]) [µg/mL] | MIC (Staphylococcus aureus [6]) [µg/mL] | MIC (Staphylococcus aureus [7]) [µg/mL] | MIC (Staphylococcus aureus [8]) [µg/mL] | MIC (Streptococcus pneumoniae) [µg/mL] | MIC (Pseudomonas aeruginosa) [µg/mL] | MIC (Escherichia coli) [µg/mL] | IC50 [9] [nM] | IC50 [10] [nM] | IC50 [11] [nM] | Ratio (Enterococcus [12])
1 | O=c1c(O[C@@H]2O[C@H](CO)[C@H](O)[C@H](O)[C@H]2O)c(-c2ccc(O)c(O)c2)oc2cc(O[C@@H]3O[C@H](CO)[C@H](O)[C@H](O)[C@H]3O)cc(O)c12 | > 128 | > 128 | > 128 | > 128 | > 128 | > 128 | > 128 | > 128 | > 128 | 32 (≈ 51.1 µM) | 32 (≈ 51.1 µM) | 260 | 200 | 5340 | –
2 | O=C(CCc1ccc(O)cc1)OC[C@H]1O[C@@H](Oc2c(-c3ccc(O)c(O)c3)oc3cc(O)cc(O)c3c2=O)[C@H](OC(=O)CCc2ccc(O)cc2)[C@@H](O)[C@H]1O | 2 (≈ 2.63 µM) | 4 (≈ 5.26 µM) | 4 (≈ 5.26 µM) | 2 (≈ 2.63 µM) | 1 (≈ 1.31 µM) | 1 (≈ 1.31 µM) | 2 (≈ 2.63 µM) | 4 (≈ 5.26 µM) | 4 (≈ 5.26 µM) | > 128 | > 128 | 2390 | 1590 | 10900 | –
3 | CCOc1ccc(CCC(=O)OC[C@H]2O[C@@H](Oc3c(-c4ccc(O)c(O)c4)oc4cc(O)cc(O)c4c3=O)[C@H](OC(=O)CCc3ccc(OCC)cc3)[C@@H](O)[C@H]2O)cc1 | 8 (≈ 9.79 µM) | 16 (≈ 19.6 µM) | 16 (≈ 19.6 µM) | 8 (≈ 9.79 µM) | 4 (≈ 4.9 µM) | 4 (≈ 4.9 µM) | 2 (≈ 2.45 µM) | 8 (≈ 9.79 µM) | 8 (≈ 9.79 µM) | > 128 | > 128 | 5390 | 2990 | > 12000 | –
4 | Cc1ccc(CCC(=O)OC[C@H]2O[C@@H](Oc3c(-c4ccc(O)c(O)c4)oc4cc(O)cc(O)c4c3=O)[C@H](OC(=O)CCc3ccc(C)cc3)[C@@H](O)[C@H]2O)cc1 | 0.25 (≈ 0.33 µM) | 0.5 (≈ 0.661 µM) | 0.5 (≈ 0.661 µM) | 0.5 (≈ 0.661 µM) | 0.25 (≈ 0.33 µM) | 0.25 (≈ 0.33 µM) | 0.25 (≈ 0.33 µM) | 1 (≈ 1.32 µM) | 0.25 (≈ 0.33 µM) | > 128 | > 128 | 2090 | 1490 | 9460 | –
5 | CC(=O)OC[C@H]1O[C@@H](Oc2cc(O)c3c(=O)c(O[C@@H]4O[C@H](COC(C)=O)[C@H](OC(C)=O)[C@H](OC(C)=O)[C@H]4OC(C)=O)c(-c4ccc(O)c(O)c4)oc3c2)[C@H](OC(C)=O)[C@@H](OC(C)=O)[C@H]1OC(C)=O | 128 (≈ 133 µM) | 64 (≈ 66.5 µM) | 64 (≈ 66.5 µM) | 128 (≈ 133 µM) | 128 (≈ 133 µM) | 128 (≈ 133 µM) | 128 (≈ 133 µM) | > 128 | 128 (≈ 133 µM) | > 128 | > 128 | – | – | – | 2
6 | O=C(CCCc1ccc(F)cc1)OC[C@H]1O[C@@H](Oc2c(-c3ccc(O)c(O)c3)oc3cc(O)cc(O)c3c2=O)[C@H](OC(=O)CCCc2ccc(F)cc2)[C@@H](O)[C@H]1O | 4 (≈ 5.05 µM) | 8 (≈ 10.1 µM) | 8 (≈ 10.1 µM) | 4 (≈ 5.05 µM) | 2 (≈ 2.52 µM) | 2 (≈ 2.52 µM) | 4 (≈ 5.05 µM) | 16 (≈ 20.2 µM) | 4 (≈ 5.05 µM) | > 128 | > 128 | 2980 | 2940 | 10700 | –
7 | Cc1ccc(CCC(=O)Oc2cc(O)c3c(=O)c(OC(=O)CCc4ccc(C)cc4)c(-c4ccc(O)c(O)c4)oc3c2)cc1 | 64 (≈ 108 µM) | 64 (≈ 108 µM) | 64 (≈ 108 µM) | 16 (≈ 26.9 µM) | 32 (≈ 53.8 µM) | 32 (≈ 53.8 µM) | 32 (≈ 53.8 µM) | 32 (≈ 53.8 µM) | 32 (≈ 53.8 µM) | 64 (≈ 108 µM) | 64 (≈ 108 µM) | 1660 | 440 | 8590 | 2
